Data set [1] relates to IL-2, IL-6, IL-10 and IL-1β. The data set is classed as in vivo, Wistar albino rats. To be noted: NDEA rats, ELISA; 50 and 100 mg/kg orally for 15 days. A digest of the protocol:
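Male Wistar albino rats (six weeks old, 80–120 g, n=8/group) got NDEA 100 mg/kg i.p. weekly for 6 weeks. Free or PLGA-nanoparticle test compound followed at 50 or 100 mg/kg orally for 15 days (5-FU 10 mg/kg i.p.; vehicle 0.25% CMC). Excised livers were rinsed in ice-cold saline and kept at −80°C. Hepatic IL-2, IL-6, IL-10 and IL-1β were measured by kit ELISA; mean ± SD.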

For another data set, the system named is caspase-3 and -8. Briefly: NDEA-induced HCC model: ELISA of caspase-3 and -8 in liver. The data set is classed as in vivo, Wistar albino rats. The settings on record: NDEA rats; 50 and 100 mg/kg orally for 15 days. For orientation: An ELISA detects its analyte on a solid surface through an enzyme-linked reagent.
A short description of data set [2]: In vivo oral pharmacokinetic study, plasma HPLC. Also on record: species or system albino Wistar rats. The gist of the method:
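Albino Wistar rats received free or PLGA-nanoparticle test compound orally at 100 mg/kg. […] was mixed 1:1 with ACN, vortexed, spun, dried at 40°C and reconstituted in ACN. Assay was RP-C18 HPLC (ACN:H2O 9:1, 1 mL/min, 40°C, 230 nm); calibrants 0.01–50.0 µg/mL.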

The subject of data set [3] is NDEA-induced HCC. Nature of the data set: NDEA-induced HCC model: oxidative stress parameters in liver tissue. The format is in vivo, Wistar albino rats. A digest of the protocol:
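Rats were male Wistar albino (80–120 g, n=8/group) given NDEA 100 mg/kg i.p. weekly for 6 weeks. They then received free or PLGA-nanoparticle test compound at 50 or 100 mg/kg orally, or 5-FU 10 mg/kg i.p., for 15 days. Livers were excised, rinsed in ice-cold saline and stored at −80°C. CAT, SOD, GSH, protein carbonyl and TBARS were assayed in liver tissue.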

For data set [4], the system named is NDEA-induced HCC. Nature of the data set: NDEA-induced HCC model: catabolic by-products. The format is in vivo, Wistar albino rats. To be noted: NDEA rats; 50 and 100 mg/kg orally for 15 days.
For a further data set, the system named is caspase-3 and -8 genes. Briefly: NDEA-induced HCC model: qRT-PCR of caspase-3 and -8 mRNA in liver tissue. The data set is classed as in vivo, Wistar albino rats. The settings on record: NDEA rats, 50 and 100 mg/kg orally for 15 days. On the technique in general: Real-time PCR tracks product formation cycle by cycle.
The subject of another data set is HepG2 cells. Nature of the data set: Sulforhodamine B. The data set is classed as cell-based. To be noted: Homo sapiens, HepG2, 48 h.
The test system of data set [5] is NDEA-induced HCC. Briefly: NDEA-induced HCC model: histopathology. The format is in vivo, Wistar albino rats. The settings on record: NDEA rats; 50 and 100 mg/kg orally for 15 days.
In data set [6] the test system is NDEA-induced HCC. Briefly: NDEA-induced HCC model: body weight, liver weight, tumor incidence. The format is in vivo, Wistar albino rats. A digest of the protocol: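 NDEA-induced HCC in male Wistar albino rats (six weeks old, 80–120 g, n=8/group): 100 mg/kg i.p. weekly for 6 weeks. Then free or PLGA-nanoparticle test compound was given at 50 or 100 mg/kg orally, or 5-FU 10 mg/kg i.p., for 15 days; controls got 0.25% CMC 2 mL/kg. Body weight was taken on the first and last days as % gain. Livers were weighed; nodule number and % incidence were counted.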

The mark [7] stands for this setting: albino Wistar, rat, po, 100 mg/kg.
Where [8] appears, read: oral 100 mg/kg, albino Wistar rats.
The mark [9] stands for this setting: NDEA + 50 mg/kg orally for 15 days.
Where [10] appears, read: NDEA + 100 mg/kg orally for 15 days.
Setting [11] is: NDEA + 5-FU 10 mg/kg i.p. for 15 days.

In brackets after ≈: the same amount, converted by molar mass.

Usually AUC stands for the area under the concentration-time curve, a measure of exposure. A higher AUC goes with high exposure. The term AUC(0-inf) denotes the area under the concentration-time curve extrapolated to infinity. Read a low AUC(0-inf) as less exposure. In general, Cmax refers to the peak of the concentration-time curve. The term MRT denotes the average time that molecules of a dose stay in the body. For orientation: Tmax means the time from dosing to the highest level. By half-life is commonly meant the time in which the quantity being followed falls by half. The GI50 is the concentration at which growth is held to half of that of the control. Take `C=C(C)[C@@H]1CC[C@]2(C(=O)O)CC[C@]3(C)[C@H](CC[C@@H]4[C@@]5(C)CC[C@H](O)C(C)(C)[C@@H]5CC[C@]43C)[C@@H]12` [B, Betulinic acid]: the “Inflammatory cytokines IL-2, IL-6, IL-10, IL-1β (in words)” value in data set [1] is “decreased to a certain extent”. The “Caspase-3 and -8 levels in liver, ELISA (in words)” value in the data set on caspase-3 and -8 is “ability to elevate the reduced levels of caspase-3 and -8”. Also, in data set [2] (setting [7]), the AUC stood at 134 µg·h/mL, the AUC(0-inf) came to 134 ± 35.7 µg·h/mL, the concentration peaked (Cmax) at 10300 ± 450 ng/mL and the MRT is 12.9 ± 1.35 h. Moreover, in [2] (setting [7]), the Tmax turned out to be 4 h and the half-life was 10.7 h. In addition, in data set [2] (setting [8]), the AUMC is listed as 1,724.12 µg·h^2/mL and the CL amounted to 0.007 h. For the same compound, in the data set with NDEA-induced HCC [3] (setting [9]), the CAT is recorded as 5.75±0.27 nM of H2O2/min/µg of protein, the GSH is reported as 3.25±0.65 mM/mg of protein, the ProC was 0.91±0.02 µM/µg of protein and the SOD is on record as 0.19±0.07 U/µg of protein. Also, the TBARS with NDEA-induced HCC [3] (setting [9]) is given as 0.13±0.05 nM of MDA/mg of protein. Further, in the data set on NDEA-induced HCC [3] (setting [10]), the CAT is reported as 6.81±0.73 nM of H2O2/min/µg of protein, the GSH is recorded as 3.50±0.32 mM/mg of protein, the ProC is 0.76±0.02 µM/µg of protein and the SOD is on record as 0.21±0.05 U/µg of protein. Also, the TBARS with NDEA-induced HCC [3] (setting [10]) is listed as 0.11±0.04 nM of MDA/mg of protein. In addition, the “Catabolic pigments bilirubin and biliverdin in liver tissue (in words)” value with NDEA-induced HCC [4] is “significant (p<0.001) normalization”. For the same compound, in the data set on caspase-3 and -8 genes, the “Caspase-3 and -8 gene expression, qRT-PCR (in words)” value is “significantly elevated (p<0.001) the reduced levels of caspase-3 and -8”. The same compound came in with a GI50 in the data set on HepG2 cells of 10 µg/mL (≈ 21.9 µM). Besides, the “Histological changes in liver tissue, H&E (in words)” value in the data set on NDEA-induced HCC [5] is “marked improvement in gross microscopic appearance of hepatic tissue”. Besides, in the data set on NDEA-induced HCC [6] (setting [9]), the “Final day body weight” value stood at 132.00 ± 4.25 g, the Liver weight worked out at 12.78 ± 0.73 g, the Tumor incidence no is on record as 19.00±0.97 and the Weight variation was found to be 11.00 ± 1.82 g. For the same compound, in the data set with NDEA-induced HCC [6] (setting [10]), the “Final day body weight” value is 130.00 ± 2.12 g, the Liver weight stood at 12.03 ± 1.25 g, the Tumor incidence no is 14.00±1.01 and the Weight variation is 12.00 ± 2.93 g.

Take `O=c1[nH]cc(F)c(=O)[nH]1` [Batch 5-FU, 5-fluorouracil, reference compound]: in the data set on NDEA-induced HCC [3] (setting [11]), the CAT was 8.41±0.68 nM of H2O2/min/µg of protein, the GSH is 5.04±0.61 mM/mg of protein, the ProC was 0.69±0.03 µM/µg of protein and the SOD is recorded as 0.24±0.09 U/µg of protein. Further, the TBARS with NDEA-induced HCC [3] (setting [11]) is 0.09±0.01 nM of MDA/mg of protein. Also, in the data set on NDEA-induced HCC [6] (setting [11]), the “Final day body weight” value is 125.00 ± 3.15 g, the Liver weight was found to be 10.43 ± 1.71 g, the Tumor incidence no was 6.00±0.83 and the Weight variation was found to be 10.00 ± 1.26 g.
